Test [1] has as its system Rattus norvegicus. Put plainly: Antihyperglycemic effect in streptozotocin-induced diabetic Wistar rat assessed as reduction of plasma glucose level at 0.1 mg/kg, iv bolus after 30 mins. The format is functional, organism-based. Also noted: dose 0.1 mg/kg. Summed up: (§1)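 STZ (60 mg/kg) given to fasted rats; animals with plasma glucose of 20 mmol/L or more plus diabetic features were used two weeks later. Fasted rats got an i.v. bolus of catalpol in normal saline (0.01–0.15 mg/kg) or vehicle. Tail-vein blood was drawn under pentobarbital at 30 min. Glucose was read enzymatically in duplicate, and activity was calculated as [(Gi−Gt)/Gi]×100%. n=8 per group.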

In test [2] the test system is Rattus norvegicus. Put plainly: Antihyperglycemic effect in iv bolus dosed streptozotocin-induced diabetic Wistar rat assessed as reduction of plasma glucose level after 30 mins. The format is functional, organism-based. Summed up:
as §1

For test [3], the system named is Rattus norvegicus. Nature of the test: Antihyperglycemic effect in streptozotocin-induced diabetic Wistar rat assessed as reduction of plasma glucose level at 0.15 mg/kg, iv bolus after 30 mins. Format: functional, organism-based. Also noted: dose 0.15 mg/kg. The method, boiled down:
as §1

Test [4] relates to Rattus norvegicus. Put plainly: Antihyperglycemic effect in streptozotocin-induced diabetic Wistar rat assessed as reduction of plasma glucose level at 0.1 mg/kg, iv bolus after 30 mins relative to untreated control. Further details: scale not given: the % may be the effect or the level left. Format: functional. Summed up:
as §1

The subject of test [5] is Rattus norvegicus. Nature of the test: Antihyperglycemic effect in streptozotocin-induced diabetic Wistar rat assessed as reduction of plasma glucose level at 0.01 mg/kg, iv bolus after 30 mins relative to untreated control. The format is functional. Further details: scale not given: the % may be the effect or the level left. The method, boiled down:
as §1

The test system of test [6] is Soleus muscle. Put plainly: Increase in uptake of 2-[1-14C]-deoxy-D-glucose in streptozotocin-induced diabetic Wistar rat isolated soleus muscle after 30 mins by beta counter. Format: functional, tissue-based. Summed up:
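Soleus strips came from STZ-diabetic rats. They were preincubated 30 min in KRBB (pH 7.4, 37 °C, 1 mmol/L glucose, 1% BSA, 5% CO2/O2), then exposed 30 min to test agent (10-8–10-6 M). Next came 5 min with 2-[1-14C]-deoxy-D-glucose (1 µCi/mL). Tissue was digested in NaOH and counted by β-counter. Non-specific uptake with 20 µmol/L cytochalasin B was subtracted. n=8.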

Test [7] concerns Hepatocyte. Nature of the test: Increase in glycogen synthesis in streptozotocin-induced diabetic Wistar rat hepatocyte assessed as [U14C]glucose incorporation in to glycogen […] by ethanol precipitation assay. The format is functional, cell-based. Summed up: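 Hepatocytes from STZ-diabetic rats were isolated by collagenase perfusion (>90% viable by trypan blue). After 30 min preincubation in KRBB at 37 °C, they were incubated with [U-14C]-glucose (0.25 µCi/mL) plus test agent (10-8–10-6 M) for 1 h with shaking. Glycogen label was measured by ethanol precipitation and expressed as pmol/mg protein. n=8; compared against vehicle blanks.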

Test [8] deals with Rattus norvegicus. Nature of the test: Antihyperglycemic effect in normal Wistar rat assessed as attenuation of increase of plasma glucose level at 0.1 mg/kg, iv bolus measured 5 mins after intravenous glucose challenge test.
In test [9] the test system is Rattus norvegicus. Nature of the test: Antihyperglycemic effect in normal Wistar rat assessed as attenuation of increase of plasma glucose level at 0.1 mg/kg, iv bolus measured 20 mins after intravenous glucose challenge test.
The test system of test [10] is Rattus norvegicus. Nature of the test: Antihyperglycemic effect in normal Wistar rat assessed as attenuation of increase of plasma glucose level at 0.1 mg/kg, iv bolus measured 30 mins after intravenous glucose challenge test.
The subject of test [11] is Rattus norvegicus. Nature of the test: Antihyperglycemic effect in streptozotocin-induced diabetic Wistar rat assessed as reduction of plasma glucose level at 100 mg/kg, po relative to untreated control. Also noted: scale not given: the % may be the effect or the level left.

Active and inactive are the calls of the source. The calls are words filed in the database; no cut-off is given here.

Turning to `OC[C@H]1O[C@@H](O[C@@H]2OC=C[C@H]3[C@H](O)[C@@H]4O[C@]4(CO)[C@@H]23)[C@H](O)[C@@H](O)[C@@H]1O` [CATALPOL], the outcome in test [1], in test [3], in [8] and in test [9] was Active. Besides, the Activity result in [2] is “Dose-dependent effect”; in test [4] it was 24.33%; in test [5] it was 8.53%; in test [6] it was “Dose-dependent effect”; in test [7], “Dose-dependent effect”. The result in test [10] was inactive.
`CN(C)C(=N)NC(=N)N` [METFORMIN]: in test [11], the Activity came to 32%.

The values above are taken from ChEMBL document CHEMBL1165998, “Antihyperglycemic effect of catalpol in streptozotocin-induced diabetic rats” (2010).
